Test results: ChEMBL document CHEMBL1122378, “Antiallergic agents. 2. N-(1H-tetrazol-5-yl)-6-phenyl-2-pyridinecarboxamides” (1983)

Legend:
Format in all cases: functional
[1] = tested on: Rattus norvegicus; test: Antiallergic activity against passive cutaneous anaphylaxis (PCA) in male Sprague-Dawley rats after 1.0 mg/kg oral administration
Summary of the method: (§1)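 IgE antiserum raised in male Sprague-Dawley rats (ca. 200 g) by immunization with Ascaris suum extract (2 then 0.2 mg protein), bled 2 weeks after the second dose. Recipients got 0.05 mL diluted antiserum intracutaneously on the back. Blued area (product of two diameters) was read at 30 min.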

[2] = tested on: Rattus norvegicus; test: Inhibition of passive cutaneous anaphylaxis in male Sprague-Dawley rats following 0.3 mg/kg p.o. administration; Not significant.; details: route oral; summary of the method: as §1
[3] = tested on: Rattus norvegicus; test: Inhibition of passive cutaneous anaphylaxis in male Sprague-Dawley rats following 1 mg/kg p.o. administration; Not significant.; details: route oral; summary of the method: as §1
[4] = tested on: Rattus norvegicus; test: Antiallergic activity against passive cutaneous anaphylaxis (PCA) in male Sprague-Dawley rats after 3.0 mg/kg oral administration; summary of the method: as §1
[5] = tested on: Rattus norvegicus; test: Inhibition of passive cutaneous anaphylaxis in male Sprague-Dawley rats following 10 mg/kg p.o. administration.; details: route oral; summary of the method: as §1
[6] = tested on: Rattus norvegicus; test: Antiallergic activity against passive cutaneous anaphylaxis (PCA) in male Sprague-Dawley rats after 3.0 mg/kg oral administration;not statistically significant; summary of the method: as §1
[7] = tested on: Rattus norvegicus; test: Antiallergic activity against passive cutaneous anaphylaxis (PCA) in male Sprague-Dawley rats after 0.3 mg/kg oral administration; summary of the method: as §1

SMILES | inhibition in vivo at 1 mg/kg [1] [%] | inhibition in vivo at 0.3 mg/kg [2] [%] | inhibition in vivo at 3 mg/kg [4] [%] | other results
CNc1ccc(-c2cc(C)cc(C(=O)Nc3nn[nH]n3)n2)cc1 | 89 | 36 |  | 
COc1ccc(-c2cccc(C(=O)Nc3nn[nH]n3)n2)cc1 |  | 4 | 36 | inhibition in vivo at 1 mg/kg [3]: 12%
CC(C)c1ccc(-c2cc(Cl)cc(C(=O)Nc3nn[nH]n3)n2)cc1 |  |  | 68 | inhibition in vivo at 1 mg/kg [3]: 14%; inhibition in vivo at 10 mg/kg [5]: 90%
CCCOc1cc(C(=O)Nc2nn[nH]n2)nc(-c2ccc(N)cc2)c1 | 64 | 7 | 68 | 
CNc1ccc(-c2cc(OC)cc(C(=O)Nc3nn[nH]n3)n2)cc1 |  |  | 79 | inhibition in vivo at 1 mg/kg [3]: 35%
CCCc1cc(C(=O)Nc2nn[nH]n2)nc(-c2ccc(C)cc2)c1 |  |  | 50 | inhibition in vivo at 10 mg/kg [5]: 84%
CC(C)c1cc(C(=O)Nc2nn[nH]n2)nc(-c2ccc(N)cc2)c1 |  | 22 |  | inhibition in vivo at 1 mg/kg [3]: 29%; inhibition in vivo at 3 mg/kg [6]: 43%
CCCCc1ccc(-c2cc(CC)cc(C(=O)Nc3nn[nH]n3)n2)cc1 |  |  | 70 | inhibition in vivo at 1 mg/kg [3]: 20%
CCOc1cc(C(=O)Nc2nn[nH]n2)nc(-c2ccc(N)cc2)c1 | 52 | 19 | 62 | 
COc1cc(C(=O)Nc2nn[nH]n2)nc(-c2ccc(Cl)cc2)c1 | 0 |  |  | inhibition in vivo at 3 mg/kg [6]: 12%; inhibition in vivo at 10 mg/kg [5]: 55%
COc1ccc(-c2cc(Cl)cc(C(=O)Nc3nn[nH]n3)n2)cc1OC |  |  |  | inhibition in vivo at 1 mg/kg [3]: 15%; inhibition in vivo at 3 mg/kg [6]: 30%
CCCCc1ccc(-c2cc(Cl)cc(C(=O)Nc3nn[nH]n3)n2)cc1 | 0 |  | 83 | 
CNc1ccc(-c2cccc(C(=O)Nc3nn[nH]n3)n2)cc1 |  | 29 |  | inhibition in vivo at 1 mg/kg [3]: 71%; inhibition in vivo at 3 mg/kg [6]: 83%
Cc1ccc(-c2cccc(C(=O)Nc3nn[nH]n3)n2)cc1C |  |  |  | inhibition in vivo at 3 mg/kg [6]: 28%; inhibition in vivo at 10 mg/kg [5]: 39%
COc1cc(C(=O)Nc2nn[nH]n2)nc(-c2ccccc2)c1 | 62 |  | 97 | inhibition in vivo at 10 mg/kg [5]: 100%
CCCCc1cc(C(=O)Nc2nn[nH]n2)nc(-c2ccc(N)cc2)c1 | 81 |  |  | inhibition in vivo at 0.3 mg/kg [7]: 41%
CCCCc1cc(C(=O)Nc2nn[nH]n2)nc(-c2ccc(CC)cc2)c1 |  |  |  | inhibition in vivo at 1 mg/kg [3]: 19%; inhibition in vivo at 3 mg/kg [6]: 25%
COc1cc(C(=O)Nc2nn[nH]n2)nc(-c2ccc(C)c(C)c2)c1 |  |  | 82 | inhibition in vivo at 1 mg/kg [3]: 21%
COc1cc(C(=O)Nc2nn[nH]n2)nc(-c2ccc(N(C)C)cc2)c1 | 64 |  | 100 | inhibition in vivo at 0.3 mg/kg [7]: 29%
Cc1cc(C(=O)Nc2nn[nH]n2)nc(-c2ccccc2)c1 |  |  | 50 | inhibition in vivo at 1 mg/kg [3]: 23%; inhibition in vivo at 10 mg/kg [5]: 88%
Cc1ccc(-c2cc(Cl)cc(C(=O)Nc3nn[nH]n3)n2)cc1 | 86 | 10 |  | 
CCCc1ccc(-c2cc(C)cc(C(=O)Nc3nn[nH]n3)n2)cc1 |  | 19 |  | inhibition in vivo at 1 mg/kg [3]: 65%
Cc1cccc(-c2cc(C)cc(C(=O)Nc3nn[nH]n3)n2)c1 | 51 |  | 61 | 
CCCc1ccc(-c2cc(Cl)cc(C(=O)Nc3nn[nH]n3)n2)cc1 | 78 |  |  | inhibition in vivo at 0.3 mg/kg [7]: 42%
COc1ccccc1-c1cccc(C(=O)Nc2nn[nH]n2)n1 |  |  |  | inhibition in vivo at 10 mg/kg [5]: 0%
CCc1cc(C(=O)Nc2nn[nH]n2)nc(-c2ccccc2)c1 |  |  | 53 | inhibition in vivo at 10 mg/kg [5]: 85%

SMILES | inhibition in vivo at 1 mg/kg [1] [%] | inhibition in vivo at 0.3 mg/kg [2] [%] | inhibition in vivo at 3 mg/kg [4] [%] | other results
Nc1ccc(-c2cccc(C(=O)Nc3nn[nH]n3)n2)cc1 | 62 | 11 | 81 | 
Cc1cc(C(=O)Nc2nn[nH]n2)nc(-c2ccc(N(C)C)cc2)c1 |  |  |  | inhibition in vivo at 3 mg/kg [6]: 24%
Cc1cc(C(=O)Nc2nn[nH]n2)nc(-c2ccc(C(C)C)cc2)c1 | 34 |  | 100 | 
Cc1ccc(-c2cc(CC(C)C)cc(C(=O)Nc3nn[nH]n3)n2)cc1 |  |  | 52 | inhibition in vivo at 1 mg/kg [3]: 9%
CCCCc1ccc(-c2cc(OC)cc(C(=O)Nc3nn[nH]n3)n2)cc1 |  |  | 61 | inhibition in vivo at 1 mg/kg [3]: 29%; inhibition in vivo at 10 mg/kg [5]: 92%
COc1cccc(-c2cc(Cl)cc(C(=O)Nc3nn[nH]n3)n2)c1 | 51 |  | 95 | inhibition in vivo at 0.3 mg/kg [7]: 32%
COc1ccc(-c2cc(OC)cc(C(=O)Nc3nn[nH]n3)n2)cc1 |  |  | 60 | inhibition in vivo at 1 mg/kg [3]: 25%
CC(=O)Nc1ccc(-c2cc(C)cc(C(=O)Nc3nn[nH]n3)n2)cc1 |  |  |  | inhibition in vivo at 3 mg/kg [6]: 32%
O=C(Nc1nn[nH]n1)c1cc(Cl)cc(-c2ccccc2)n1 | 40 |  |  | 
CCOc1cc(C(=O)Nc2nn[nH]n2)nc(-c2ccc(C)cc2)c1 | 65 | 26 |  | 
Nc1ccc(-c2cc(Cl)cc(C(=O)Nc3nn[nH]n3)n2)cc1 | 100 |  | 100 | inhibition in vivo at 0.3 mg/kg [7]: 39%
COc1cccc(-c2cc(C)cc(C(=O)Nc3nn[nH]n3)n2)c1 |  |  | 65 | inhibition in vivo at 1 mg/kg [3]: 25%
COc1cc(C(=O)Nc2nn[nH]n2)nc(-c2ccc(C)cc2)c1 | 42 | 16 |  | 
COc1cc(C(=O)Nc2nn[nH]n2)nc(-c2ccc(C(C)C)cc2)c1 | 54 | 29 |  | 
CCc1ccc(-c2cc(OC)cc(C(=O)Nc3nn[nH]n3)n2)cc1 | 43 |  |  | inhibition in vivo at 0.3 mg/kg [7]: 23%
CCOc1cc(C(=O)Nc2nn[nH]n2)nc(-c2ccc(N(CC)CC)cc2)c1 | 66 |  |  | inhibition in vivo at 0.3 mg/kg [7]: 44%
COc1cc(C(=O)Nc2nn[nH]n2)nc(-c2cccc(Cl)c2)c1 |  |  | 34 | inhibition in vivo at 10 mg/kg [5]: 64%
CCN(CC)c1ccc(-c2cc(C)cc(C(=O)Nc3nn[nH]n3)n2)cc1 |  | 19 |  | 
COc1cc(C(=O)Nc2nn[nH]n2)nc(-c2ccc(NC(C)=O)cc2)c1 | 0 |  |  | inhibition in vivo at 3 mg/kg [6]: 27%; inhibition in vivo at 10 mg/kg [5]: 100%
CCc1cc(C(=O)Nc2nn[nH]n2)nc(-c2ccc(C)cc2)c1 |  | 33 |  | 
CCCCc1cc(C(=O)Nc2nn[nH]n2)nc(-c2ccccc2)c1 | 56 |  | 71 | inhibition in vivo at 10 mg/kg [5]: 100%
CCCc1ccc(-c2cc(OC)cc(C(=O)Nc3nn[nH]n3)n2)cc1 | 73 | 32 | 93 | 
COc1ccc(-c2cc(Cl)cc(C(=O)Nc3nn[nH]n3)n2)cc1 | 43 |  | 100 | inhibition in vivo at 0.3 mg/kg [7]: 40%
CCCCc1cc(C(=O)Nc2nn[nH]n2)nc(-c2cccc(C)c2)c1 | 36 |  | 82 | inhibition in vivo at 10 mg/kg [5]: 100%
Cc1ccc(-c2cccc(C(=O)Nc3nn[nH]n3)n2)cc1 | 67 | 21 |  | 
